In the library only some 3.5% were active in any assay of this set; here they are far more common.
MrgX1 allo act – allosterically activates human MrgX1 receptor signaling. hit rate 0.63% among 310,000. B-score at 10 µM. MrgX1-HEK293, Fluo-4 calcium flux, FDSS; hits give high values. Q96LB2;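 active = plate-corrected calcium response at least 3 library SD above typical, normal starting fluorescence, not activating the receptor alone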;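 also: compound read alongside a low EC10 to EC30 dose of BAM8-22 agonist; peak minus trough fluorescence over baseline measured at the second addition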
Target sequence (Q96LB2 whole entry, looked up): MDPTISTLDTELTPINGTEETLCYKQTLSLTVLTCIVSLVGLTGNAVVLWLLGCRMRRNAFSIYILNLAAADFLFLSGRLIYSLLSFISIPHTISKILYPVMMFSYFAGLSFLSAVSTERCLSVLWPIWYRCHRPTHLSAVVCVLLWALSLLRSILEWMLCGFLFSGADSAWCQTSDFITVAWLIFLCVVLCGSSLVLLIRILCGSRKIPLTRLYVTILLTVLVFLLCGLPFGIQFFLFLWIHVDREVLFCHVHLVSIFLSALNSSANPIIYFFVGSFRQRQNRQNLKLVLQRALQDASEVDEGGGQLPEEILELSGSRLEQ
MrgX1 ag – activates human MrgX1 receptor signaling; Q96LB2; MrgX1-HEK293 cells, Fluo-4 calcium fluorescence, agonist mode; hits give high values; B-score at 10 µM; hit rate 0.44% among 310,000; AID 588627;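 active = calcium response B-score plate-corrected fluorescence ratio at least 3 library SD, with starting fluorescence B-score inside 5 SD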
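System – MrgX1-expressing HEK293 cells · Incubation – cells plated overnight, dye loaded 0.5 h 37 °C, 0.5 h room temperature · Technique – kinetic Fluo-4 NW fluorescence of intracellular calcium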
MrgX1 antag – antagonists of human MrgX1 receptor. Q96LB2. MRGX1-HEK293 calcium flux, Fluo-4, BAM8-22 antagonism; hits give low values. B-score at 10 µM. hit rate 1.3% among 310,000. AID 588676;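 active = calcium-response B-score plate-corrected more than 3 library SD below zero, starting fluorescence within 5 deviations, no agonist response on first addition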;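 also: peak minus trough fluorescence over baseline after final BAM8-22 challenge near maximal dose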
RGS4 inh – inhibitors of human RGS4 | P49798 | HEK293 M3R/RGS4 inducible, Fluo-4 calcium flux; hits give high values; triggered by carbachol at its EC20 | B-score at 10 µM | hit rate 0.45% among 310,000 | AID 463165;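 active = B-score, a plate-corrected calcium signal, over three deviations above library mean, with baseline fluorescence within five deviations of library mean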;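 also: RGS4 expression induced by doxycycline in cells with stable M3 receptor; B-score is computed from the integrated fluorescence ratio over baseline after carbachol; higher B-score means a larger calcium signal and so more RGS4 inhibition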
Target sequence (P49798 whole entry, looked up): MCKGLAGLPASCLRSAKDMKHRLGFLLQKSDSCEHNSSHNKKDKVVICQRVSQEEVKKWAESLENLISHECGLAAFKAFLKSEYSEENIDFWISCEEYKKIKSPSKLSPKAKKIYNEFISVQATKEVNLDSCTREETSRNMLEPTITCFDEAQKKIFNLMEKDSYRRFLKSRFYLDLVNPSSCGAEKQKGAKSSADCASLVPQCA
RGS4 act – RGS4 potentiation or activation | B-score at 10 µM | HEK293 M3R/inducible RGS4, carbachol calcium flux Fluo4; hits give low values | hit rate 0.92% among 310,000;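 active = B-score of the integrated calcium signal more than 4 SD below the library mean, with starting fluorescence not abnormally high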;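 also: negative B-score means reduced calcium response which marks RGS4 activation or potentiation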
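Assay system: Inducible-RGS4 HEK293 cells carrying M3 receptor | Schedule: Compound preincubation 20 min at room temperature before agonist | Signal: Kinetic calcium fluorescence imaging with Fluo4-AM dye, 2 µM | Read-out basis: B score from integrated fluorescence ratio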
RGS4 activ val – confirmation of RGS4 activators; shares compounds with RGS4 act; hit rate 89% among 1,100; HEK293 M3R/RGS4 inducible, carbachol calcium flux Fluo4; AID 602282; inhibition, % at 10 µM;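 active = inhibition above 3 SD of the buffer control wells, cut at about 41% in these data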;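 also: signal is the integrated peak-minus-minimum Fluo4 fluorescence over baseline ratio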
M3R Ca counter – activity in cells without induced RGS4 expression; AID 602283; HEK293 M3R non-induced RGS4, Fluo4 calcium flux; after carbachol challenge at its EC90; shares compounds with RGS4 act; inhibition, % at 10 µM; hit rate 82% among 1,100;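 active = inhibition exceeding 3 SD of buffer-only control wells, cut at about 26% in these data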;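 also: percent drop in integrated peak-minus-baseline over baseline Fluo4 ratio after carbachol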
RGS4 inh valid – validation of RGS4 inhibitors; HEK293 M3R/RGS4, carbachol calcium Fluo-4 fluorescence; carbachol added at its EC20; 0 = buffer wells, 100 = carbachol control; AID 492999; shares compounds with RGS4 inh; calcium response, % at 10 µM; hit rate 65% among 1,700;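 active = duplicate-averaged calcium response above the buffer-only control mean plus 5 SD of those controls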;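 also: integrated fluorescence ratio F max minus min over baseline F0; higher response in RGS4-induced cells means RGS4 inhibition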
M3R Ca ctr – checks RGS4 inhibitor effects in non-induced HEK293 M3R cells. shares compounds with RGS4 inh. carbachol calcium Fluo-4; submaximal (EC20) carbachol stimulus; buffer wells 0%, carbachol control wells 100%. activity (percent), % at 10 µM. hit rate 20% among 1,900. AID 493000; call rule not given here;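 also: RGS4 induction absent so cells express M3R without RGS4; higher means more calcium signal and flags a non-specific hit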
M3R basal Ca ctr – second RGS4 inhibitor counter-screen in uninduced cells lacking carbachol; shares compounds with RGS4 inh; HEK293 M3R/RGS4 non-induced, Fluo-4 calcium, no carbachol; normalised: buffer wells 0%, carbachol wells 100%; calcium response (agonist-mode artifact), % at 10 µM; hit rate 22% among 1,900; AID 493001;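 active = duplicate-averaged calcium rise in uninduced cells above buffer wells' mean plus 5 SD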
MrgX1 PAM conf – reconfirmed allosteric activator of human MrgX1 receptor. shares compounds with MrgX1 allo act. AID 602413. MrgX1-HEK293, Fluo-4 calcium fluorescence, FDSS. hit rate 13% among 1,200. activation (ratio percentage), % at 10 µM;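 active = ratio at least 3 SD above the weak peptide control, stable starting fluorescence, no direct agonism earlier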;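 also: compound followed by low BAM8-22 agonist challenge near EC20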
HEK293 Ca flux – activity in parental HEK293 cells lacking MrgX1; shares compounds with MrgX1 antag; AID 624111; hit rate 2% among 4,000; fluorescence ratio F(max-min)/F0 at 10 µM; Fluo-4 calcium fluorescence, FDSS;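 active = duplicate-averaged calcium fluorescence ratio at least three times the standard deviation of buffer wells, a nonspecific response in parental cells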
HEK293 Ca counter – counter-screen for MrgX1 allosteric activators: effect in parental HEK293 cells; shares compounds with MrgX1 antag; parental HEK293 calcium flux, Fluo-4 fluorescence ratio; hits give high values; fluorescence ratio F(max-min)/F0 at 10 µM; hit rate 0.4% among 4,000;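 active = calcium fluorescence ratio, averaged over duplicates, at least 3 SD of the buffer-well ratio, meaning a nonspecific response in receptor-free cells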;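 also: untransfected parental HEK293 lacking MrgX1 used as counterscreen for MrgX1 allosteric activators; fluorescence change taken during the second addition on a kinetic imager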
HEK293 Ca cntr2 – counter-screen for MrgX1 activators: effect in parental HEK293 cells | hit rate 8.7% among 4,000 | shares compounds with MrgX1 antag | fluorescence ratio F(max-min)/F0 at 10 µM | Fluo-4 calcium fluorescence (FDSS); hits give high values;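 active = calcium fluorescence ratio at least three times the spread of buffer wells, meaning a non-specific response in parental cells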
* hit, by the source's call; i = inactive; · = no result shown.

SMILES | MrgX1 allo act | MrgX1 ag | MrgX1 antag | RGS4 inh | RGS4 act | RGS4 inh valid | M3R Ca ctr | M3R basal Ca ctr | others
CCOC(=O)[C@@H]1[C@H]2COc3ccc(Br)cc3[C@@H]2N2C(=O)N(c3cccc(Cl)c3)C(=O)[C@]12C | i | i | i | i | i | i | i | i
Cc1cc(-c2cccs2)n[nH]1 | i | i | i | i | i | · | · | ·
CN(C)CC/C=C1/c2ccccc2CS(=O)(=O)c2ccccc21 | i | i | i | i | i | · | · | ·
O=C(CC1Nc2cccc3cccc(c23)NC1=O)Nc1ccc(F)cc1 (configuration not stated) | i | i | i | 5.3* | i | 34%* | i | i
CCCN(CCC)CCOc1cc(C)ccc1C(C)C | i | i | i | i | i | · | · | ·
COc1cccc(Sc2cc(N3CCOCC3)nc(-c3ccccc3)n2)c1 | i | i | i | 8.8* | i | 34%* | i | i
O=C(O)C(c1ccccc1)N1C(=O)/C(=C\c2ccc(-c3ccc(Br)cc3)o2)SC1=S (configuration not stated) | · | · | · | 9.6* | -7.8* | 9.0%* | i | 234%*
COc1ccc(/C=N/NC(=O)c2cccc(Br)c2)cc1COc1ccccn1 | i | i | i | i | i | · | · | ·
COc1ccc(NC(=O)CN(C)C(=O)c2cc(-c3ccncc3)nc3ccccc23)cc1 | i | i | i | i | i | · | · | ·
CC1(C)C(=O)OC(c2ccc([N+](=O)[O-])cc2)C(C)(C)C1=O (configuration not stated) | i | i | i | i | i | · | · | ·
O=C(c1cccs1)n1nc(-c2cccnc2)nc1NCc1ccco1 | · | · | · | i | i | · | · | ·
Cc1nc(Sc2ccccc2)c(C#N)cc1-c1ccccc1 | 6.8* | i | i | i | -10* | · | · | · | RGS4 activ val=94*;M3R Ca counter=63*;MrgX1 PAM conf=i;HEK293 Ca flux=i;HEK293 Ca counter=i;HEK293 Ca cntr2=i
COc1ccccc1/C=C/C=N/n1c(-c2ccccn2)n[nH]c1=S | i | i | i | i | i | · | · | ·
COc1ccc(CCNC(=O)C2CCN(S(=O)(=O)c3ccc(NC(C)=O)cc3)CC2)cc1OC | i | i | i | i | i | · | · | ·
COc1ccc([N+](=O)[O-])cc1NC(=O)CCS(=O)(=O)c1ccc(Br)cc1 | i | i | i | i | i | · | · | ·
CCOC(=O)CSC1=NC(=O)/C(=C\c2ccc(Cl)cc2)S1 | i | i | i | i | i | i | i | 18%*
COc1ccccc1-c1c(C#N)c(N)nc2c1CCc1ccccc1-2 | 12* | i | i | i | -7.6* | · | · | · | RGS4 activ val=89*;M3R Ca counter=52*;MrgX1 PAM conf=i;HEK293 Ca flux=i;HEK293 Ca counter=i;HEK293 Ca cntr2=i
O=C(NCCc1ccccc1)C(=O)NCC1OCCN1S(=O)(=O)c1ccc(Br)cc1 (configuration not stated) | i | i | i | i | i | · | · | ·
C=CCOc1ccc2c(c1)C(=NO)c1cc(OCC=C)ccc1-2 | i | i | i | 5.6* | i | 9.5%* | i | i
O=C(CSc1nc2ccccc2[nH]1)N=Nc1c(O)[nH]c2ccccc12 | i | i | i | 5* | i | i | i | i
CC(C)(CC(=O)O)CC(=O)N1CCN(c2cc(C(F)(F)F)nc3ccccc23)CC1 | i | i | i | 5* | i | i | i | i
COc1cc2c(cc1OC)C1=CC(=O)C(=O)N1C(C)(C)C2 | i | i | i | i | i | · | · | ·
COc1ccc(C)cc1NC(=O)C(=O)NCc1ccncc1 | i | i | i | i | i | i | i | i
OC(CCN1CCOCC1)(c1ccc(Cl)cc1)C1CCCCC1 (configuration not stated) | 6.8* | i | i | i | -9.8* | · | · | · | RGS4 activ val=93*;M3R Ca counter=94*;MrgX1 PAM conf=i;HEK293 Ca flux=i;HEK293 Ca counter=i;HEK293 Ca cntr2=i
O=C(Nc1nc(-c2ccc(Oc3ccccc3)cc2)cs1)C1=COCCO1 | i | i | i | 21* | i | 32%* | 42%* | i
SMILES | MrgX1 allo act | MrgX1 ag | MrgX1 antag | RGS4 inh | RGS4 act | RGS4 inh valid | M3R Ca ctr | M3R basal Ca ctr | others
COc1ccc(OCCCC(=O)N(C)CC(=O)Nc2c(C)cccc2C)cc1 | i | i | i | i | i | · | · | ·
O=C1NC(c2ccccc2)=C(c2nc3ccccc3s2)C(c2ccc(F)cc2)N1 (configuration not stated) | i | i | i | i | i | · | i | i
Cc1cccc(C(=O)NCCCNC(=O)c2ccc(C)nc2)c1 | i | i | i | i | i | · | · | ·
Cc1ccccc1N(CC(=O)NCc1ccco1)C(=O)CNS(=O)(=O)c1ccc(F)cc1 | i | i | i | i | i | i | i | i
COc1ccc(CN(CC(=O)NCc2ccc(F)cc2)C(=O)CCC(=O)Nc2nccs2)cc1 | i | i | i | i | i | · | · | ·
Cc1sc2nc(CN(Cc3ccccc3)C(=O)NC3CCCCC3)[nH]c(=O)c2c1C | i | i | i | 5.1* | i | i | i | i

Bioassay records as filed in PubChem BioAssay.
